Experimental data reported in paper PMC7453568 (ACS Central Science, 2020).
Entries after “also recorded” stand apart in the source; their conditions may differ.

Columns and labels:
[1] = target: T1, KRAS^G12C (Homo sapiens, UniProt P01116, G12C); experiment: KRAS^G12C engagement, band shift of PROTAC-conjugated KRAS on immunoblot; type: cell-based; conditions: 2.5 μM
In short: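 KRAS was immunoblotted from independent wells harvested the same day. Engagement was the intensity of the higher-molecular-weight, PROTAC-modified band relative to unbound KRAS in DMSO samples. Mean ± SD, two biological replicates.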

[2] = target: KRAS^G13D (Homo sapiens, UniProt P01116, G13D); experiment: KRAS engagement/degradation in HCT 116 cells; type: cell-based; conditions: HCT 116 cells (heterozygous KRAS^G13D), up to 10 μM
[3] = target: T1, KRAS^G12C; experiment: KRAS^G12C degradation, total KRAS levels by immunoblotting; type: cell-based
[4] = tested on: pErk; experiment: Erk signaling; type: cell-based, human; conditions: for pErk: MIA PaCa-2 and NCI-H23 cells, 6 and 24 h
In short: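 Human KRAS^G12C cancer cells were treated for 24 h over a degrader dose range (NCI-H2030, heterozygous NCI-H23). Separately, MIA PaCa-2 and NCI-H23 received degrader or parent covalent inhibitor for 6 and 24 h, and time courses used 2.5 μM degrader. pErk and total Erk were immunoblotted and quantified against DMSO-treated cells. Lysates came from independent wells harvested the same day. Time-course data: mean ± SD, two biological replicates.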

[5] = tested on: NCI-H23 cells; experiment: Cell viability assay; type: cell-based, human; conditions: heterozygous NCI-H23 cells, MTS, 72 h
[6] = tested on: NCI-H2030 cells; experiment: Cell viability assay; type: cell-based, human; conditions: homozygous NCI-H2030 cells, MTS, 72 h
[7] = MIA PaCa-2, NCI-H23 and SW1573 cells, 2.5 μM, 6-72 h time course
[8] = NCI-H2030 cells, 2.5 μM, 24 h time course

Q: What does the source list for `C=C(F)C(=O)N1CCN(c2nc(OC[C@@H]3CCCN3CCCOCCC(=O)N[C@H](C(=O)N3C[C@H](O)C[C@H]3C(=O)NCc3ccc(-c4scnc4C)cc3)C(C)(C)C)nc3c2CCN(c2cccc4cccc(Cl)c24)C3)C[C@@H]1CC#N` [LC-2]?
A: time at which KRAS^G12C binding/engagement is seen ([1]; NCI-H2030 cells): ≤ 1 h; time at which KRAS engagement is seen ([1]; SW1573 cells): ≤ 1 h; engagement or degradation of KRAS^G13D [2]: No engagement or degradation; Dmax ([3]; MIA PaCa-2, MIA PaCa-2 cells, KRAS^G12C +/+, 24 h): ~75%; duration of KRAS degradation [3, 7]: sustained up to 72 h; time to maximal KRAS degradation [3, 7]: ≤ 24 h; Dmax ([3]; NCI-H23, NCI-H23 cells, KRAS^G12C +/−, 24 h): ~90%; KRAS degradation ([3]; NCI-H23 cells (heterozygous)): > 50%; KRAS degradation with neddylation inhibition ([3]; NCI-H23 cells, 2.5 μM LC-2, 24 h): rescues; also recorded: rescued KRAS degradation; KRAS^G12C level rebound ([3]; NCI-H23 cells, 2.5 μM, 72 h time course): began to rebound at 72 h; Dmax ([3]; NCI-H358, NCI-H358 cells, KRAS^G12C +/−, 24 h): ~40%; Dmax ([3]; NCI-H2030, NCI-H2030 cells, KRAS^G12C +/+, 24 h): ~75%; KRAS^G12C levels with neddylation inhibitor MLN4924 ([3]; NCI-H2030 cells, 1 μM MLN4924, 2.5 μM LC-2, 4 h): rescued KRAS^G12C levels; KRAS^G12C levels with proteasome inhibitor epoxomicin ([3]; NCI-H2030 cells, 1 μM epoxomicin, 2.5 μM LC-2, 4 h): rescued KRAS^G12C levels; KRAS^G12C degradation ([3]; NCI-H2030 cells, 2.5 μM, 4 h): ~65%; persistence of maximal degradation [3, 8]: persisted up to 24 h; also recorded: maintained up to 24 h; time to maximum degradation [3, 8]: ≤ 8 h; lowest concentration inducing maximal degradation of endogenous KRAS^G12C ([3]; NCI-H2030 cells, 24 h): 2.5 µM; KRAS levels, dose response ([3]; NCI-H2030 cells, 24 h, increasing concentrations): degrades KRAS^G12C in a dose-dependent manner; Dmax ([3]; SW1573, SW1573 cells, KRAS^G12C +/+, 24 h): ~90%; time to maximal degradation ([3]; SW1573 cells, 2.5 μM, 24 h time course): 12 h; pErk ([4]; 2.5 μM): suppressed; pErk signaling, dose response ([4]; NCI-H23 cells, 24 h): dose-dependent decrease; pErk signaling, dose response ([4]; NCI-H2030 cells, 24 h): dose-dependent decrease; pErk levels versus DMSO-treated cells ([4]; SW1573 cells, 2.5 μM, 24 h): significantly lower; total Erk versus DMSO ([4]; SW1573 cells, 2.5 μM, all time points): increased; phosphorylated Erk ([4]; SW1573 cells, 2.5 μM, between 1 and 4 h): inhibited; pErk levels ([4]; SW1573 cells, 2.5 μM, between 8 and 24 h): rebounded

Q: How did the “cell viability (antiproliferative potency)” value [5] turn out when `C=C(F)C(=O)N1CCN(c2nc(OC[C@@H]3CCCN3C)nc3c2CCN(c2cccc4cccc(Cl)c24)C3)C[C@@H]1CC#N` [MRTX849] was run?
A: more antiproliferative

Q: What about the “cell viability (antiproliferative potency)” value [6] of the same compound?
A: more antiproliferative

Q: And the pErk ([4]; 0.10 μM)?
A: suppressed
